Lipid droplet = inhibitors of hepatocyte lipid droplet formation, primary screen, imaging, high-throughput imaging, BODIPY stain. AML12 mouse hepatocytes, oleate lipid droplets. inhibition, % at 6.5 µM. 0.4% of 240,000 active. AID 1656, 2009;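 active = lipid droplet intensity inhibited by at least 50%, with more than 500 cells counted; inconclusive = wells with under 300 cells, treated as cytotoxic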
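Material – AML12 mouse liver cells · Also added – oleate loading, 100 µM · Compound dosing – 6.5 µM single-point dosing · Times – overnight treatment with compound plus oleate · Measured by – fluorescence imaging, 20x objective, two fields per well · Read-out – percent inhibition of filter-corrected integrated lipid droplet intensity per well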
697 NFkB inh = inhibitors of PMA/ionomycin-induced NF-kB reporter, 697 cells, primary screen, B-cell NF-kB inhibitor project, cell-based, luminescence, uHTS; inhibition, % at 4 µM; 0.33% of 330,000 active; 697 B-cell NF-kB luciferase reporter, 16 h; in the data active = inhibition above about 35%
Jurkat NFkB inh = inhibitors of induced NF-kB luciferase reporter, primary screen, TCR NF-kB activation inhibitor project, cell-based, luminescence, uHTS; Jurkat, PMA/ionomycin-induced NF-kB luciferase reporter; 0.53% of 330,000 active; inhibition, % at 4 µM; AID 435003, 2010; in the data active = inhibition above about 50%
iPSC survival up = enhancers of single-cell hiPSC survival, primary screen, ATPlite luminescence. 100% = ROCK inhibitor wells, 0% = DMSO. survival enhancement, % at 20 µM. 0.044% of 360,000 active; in the data active = survival enhancement above about 18%;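 note: cells exposed to compounds for 16 hours before the ATP read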
Gli-Sufu antag = Gli-Sufu pathway antagonists, primary screen, luciferase luminescence, Sufu-KO-LIGHT cells, uHTS; Sufu-KO-LIGHT fibroblasts, Gli luciferase reporter luminescence; inhibition, % at 5 µM; 0.74% of 340,000 active; AID 588413, 2011;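 active = inhibition above about 55%, limit read from the data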
TAG inh = inhibitors of triacylglycerol accumulation, primary screen, cell-based, uHTS, fluorescence, H9c2; inhibition, % at 12.5 µM; 0.66% of 230,000 active; AID 651582, 2012; H9c2 cells, Nile Red lipid (TAG) fluorescence; cells loaded with 200 µM oleic acid;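 active = pattern-corrected inhibition of lipid staining of at least 50% with the nuclear-stain viability signal not falling by more than 50%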
Jurkat NFkB conf = PMA/ionomycin-induced NF-kB reporter inhibitors, Jurkat retest, confirmation, T-cell NF-kB inhibitor project, cell-based, luminescence, single concentration. shares compounds with Jurkat NFkB inh. Jurkat NF-kB luciferase, 16 h. inhibition, % at 4 µM. 27% of 2,700 active. AID 435020, 2010;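 active = inhibition reaching about 45% at 4 µM in either replicate, limit read from the data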
697 NFkB conf = PMA/ionomycin-induced NF-kB reporter inhibitors, 697 retest, confirmation, B-cell NF-kB inhibitor project, cell-based, luminescence, single concentration; shares compounds with 697 NFkB inh; 697 B-cell NF-kB luciferase, 16 h; inhibition, % at 4 µM; 35% of 2,000 active; in the data active = inhibition mostly above about 28%, no sharp cut-off; inactive = mostly below about 22%
Hits are given with their value; n = inactive; u = inconclusive; x = not tested or not shown. In the library only some 1.8% were active in any assay of this set; here they are far more common.

SMILES | Lipid droplet | 697 NFkB inh | Jurkat NFkB inh | iPSC survival up | Gli-Sufu antag | TAG inh | Jurkat NFkB conf | 697 NFkB conf
Cc1nn(Cc2c(Cl)cccc2Cl)c(C)c1NC(=O)c1cc(C(C)C)on1 | x | n | n | n | n | n | x | n
O=S(=O)(NCCCSc1ccccc1)c1ccccc1F | n | n | n | n | n | x | x | x
COc1c2c(cc3oc(=O)c4c5ccc(O)cc5oc4c13)OC(C)(C)CC2 | x | n | n | n | n | x | n | n
Cc1cc(-c2cc(C(=O)NCc3ccccc3)on2)nc(S(C)(=O)=O)n1 | x | 51 | 52 | n | n | n | n | 42
COc1cc(NC(=O)COc2cc(O)c3c(c2)OC(C)(C)CC3=O)cc(OC)c1OC | n | 59 | 58 | n | 70 | x | 76 | 48
O=C(Nc1nc2c(s1)CCCC2)C1COc2ccccc2O1 (stereo unspecified) | n | n | n | n | n | n | n | n
Cc1c(C(=O)Nc2cccc([N+](=O)[O-])c2)csc1-c1ccccc1 | x | n | n | n | n | x | n | n
O=C(Nc1nc2ccccc2[nH]1)c1cc2ccccc2o1 | n | n | n | n | n | n | n | x
CCN(C(=O)CN1C(=O)NC2(CCc3ccccc32)C1=O)C1CCCCC1 (stereo unspecified) | x | 42 | n | n | n | n | x | n
CCCC(=O)Nc1ccc(-c2nc3cc(C)c(C)cc3o2)cc1 | x | n | n | n | n | x | n | n
CCC/C(O)=C1\C(=O)CC(c2ccccc2)CC1=NCCc1c(C)[nH]c2ccccc12 (stereo unspecified) | n | n | n | n | n | n | x | x
Cc1ccc(-c2noc(-c3ccccc3Br)n2)cc1 | x | n | n | n | n | x | n | n
CCOC(=O)c1ccc(NC(=O)c2nc[nH]c2C(=O)NC)cc1 | n | n | n | n | n | n | x | x
COc1cc2c(cc1OC)-c1cc(Nc3ccccc3Br)nc(=O)n1CC2 | n | 35 | n | n | n | x | x | n
Cn1c(C(=O)Nc2ccc3c(c2)OCCO3)cc2sccc21 | x | n | n | n | n | x | n | x
CCn1c(=O)cc(OCC(=O)NCc2ccc(C)o2)c2ccccc21 | n | 36 | n | n | n | x | x | 42
Cn1c(C(=O)NCc2cccs2)cc2oc3ccccc3c21 | n | n | n | n | n | x | x | n
Cc1cccc(N(C(=O)C(F)(F)F)C(C(=O)NC2CCCCC2)c2cccs2)c1 (stereo unspecified) | x | n | n | n | n | x | x | x
N/C(=N\OC(=O)c1ccc(Br)cc1)c1ccccc1 | x | n | n | n | n | x | n | x
Cc1ccc(OCc2ccc(Br)cc2)c([N+](=O)[O-])n1 | n | n | n | x | x | x | n | x
Cc1ccc(NC(=O)CCNS(=O)(=O)c2ccc3c(c2)oc(=O)n3C)cc1 | n | 41 | n | n | n | x | x | n
COc1ncccc1-c1nnn(-c2ccc(F)cc2)n1 | n | n | n | n | n | n | x | x
CC(OC(=O)c1ccc2c(c1)OCCO2)C(=O)c1ccccc1 (stereo unspecified) | x | n | n | n | n | n | n | x
COc1cccc(C2NC(=O)N(CCCC(=O)O)C(C)=C2C(=O)OCc2ccccc2)c1 (stereo unspecified) | x | n | n | x | x | x | x | x
Cc1ccc(NC(=O)O/N=C/c2c(C)nn(C(C)(C)C)c2C)cc1Cl | n | 63 | n | n | n | n | x | 78
SMILES | Lipid droplet | 697 NFkB inh | Jurkat NFkB inh | iPSC survival up | Gli-Sufu antag | TAG inh | Jurkat NFkB conf | 697 NFkB conf
COc1cccc(-c2noc(-c3ccc4c(c3)OCO4)n2)c1 | n | n | n | n | n | n | n | x
COc1nc(-c2ccc(C)cc2)ccc1-c1noc(-c2ccco2)n1 | x | n | n | n | n | n | x | x
O=c1cc(O)c2c(=O)n(-c3ccccc3)c3c(c2o1)CCCCCC3 | n | n | n | n | n | x | x | x
Cc1nc2ccccn2c1C(=O)/C=C/c1cccc([N+](=O)[O-])c1 | n | 40 | 51 | n | n | n | n | 41
CC1CN/C(=C\C(=O)c2ccc(Cl)cc2)C(=O)N1 (stereo unspecified) | n | n | n | n | n | x | n | n
CCOC(=O)N1CCN(C(=O)CSc2ccc3nnc(-c4ccccn4)n3n2)CC1 | n | n | n | n | n | n | x | x
Cc1ccc(-c2cnc(C3CC3)o2)cc1S(=O)(=O)Nc1ccccc1 | n | n | n | n | n | x | x | x
CC(C)C(=O)Nc1ccc2nn(-c3ccc(F)cc3)nc2c1 | n | n | n | n | n | n | n | n
O=C(COc1ccc(Cl)cc1)NCCCNC(=O)c1cccnc1 | n | n | n | n | n | x | x | x
NNc1nc(-c2ccccc2)nc2sc3c(c12)CCCC3 | n | n | n | n | n | x | n | n
Cc1ccc(/C=C2\SC(=S)N(CCCC(=O)Nc3cc(C)on3)C2=O)cc1 | n | 53 | n | n | n | n | x | 59
CCc1ccc2oc(-c3ccc(NC(C)=O)cc3)nc2c1 | n | n | n | n | n | n | n | n
O=C(Nc1ccon1)c1cc2c(s1)CCCC2 | n | n | n | n | n | x | n | x
Cc1cc(NC(=O)CN2C(=O)[C@@H]3[C@H](C2=O)[C@@H]2C[C@H]3C(Br)C2Br)no1 (stereo partly specified) | n | n | n | n | n | n | x | x
CC(C)(C)c1ccc(-c2nc3cc(N)ccc3o2)cc1 | n | n | n | n | n | n | n | x
CCc1ccc(-c2cnc3ccccc3n2)cc1NC(=O)CNC(=O)c1ccccc1 | n | n | n | n | n | x | n | n
COc1ccc2cc(-c3ccccc3)ncc2c1 | n | n | n | n | n | n | n | n
O=C(CSc1n[nH]c(=O)n1C1CC1)NCc1ccccc1Cl | n | n | n | n | n | n | x | x
C/C(=C\C(=O)c1ccc(C)cc1)Nc1cccc(O)c1 | x | n | n | n | n | x | n | x
CC/C(=N\NC(=O)c1csc(C)c1C)c1cccs1 | x | n | n | n | n | n | n | x
O=C(Nc1nc2cc3c(cc2s1)OCO3)C1CCCCC1 | n | n | n | n | n | n | n | x
O=C(O)c1ccc(N=Nc2c(O)[nH]c3ccc(Br)cc23)cc1 | n | n | n | n | n | x | x | x
COc1ccccc1-c1cc(-c2ccc(C)cc2)nc(SCc2nnc(-c3ccccc3)o2)c1C#N | n | n | n | n | n | n | x | x
Cc1ccc2c(c1)COc1c3ccc(C(=O)O)cc3nn1-2 | n | 76 | 93 | n | x | n | 68 | n
COc1cccc(C(=O)Cn2c(=N)n(C)c3ccccc32)c1 | x | n | n | n | n | x | x | n
Cc1ccc(-n2nc3ccc(NC(=O)C(C)C)cc3n2)cc1 | n | n | n | n | n | x | n | n
